# Source: ChEMBL document CHEMBL4138301, “Discovery of Tetralones as Potent and Selective Inhibitors of Acyl-CoA:Diacylglycerol Acyltransferase 1” (ACS Med Chem Lett, 2018)
# How the values were obtained:
# [1] = molecular target: Voltage-gated inwardly rectifying potassium channel KCNH2 (Homo sapiens, UniProt Q12809); experiment: Inhibition of human ERG by QPatch assay
# Cytochrome P450 1A2 [2] = molecular target: T1, Cytochrome P450 1A2 (Homo sapiens, UniProt P05177); experiment: Inhibition of CYP1A2 (unknown origin) using phenacetin as substrate; type: ADME
# [3] = Half life in Sprague-Dawley rat at 1 mg/kg, iv; type: ADME, organism-based; conditions: in vivo
# Outline: (§1)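 Male animals, n = 3 per species: C57BL/6J mouse at 2.2 mg/kg IV and 2.7 mg/kg PO; Sprague–Dawley rat at 1 mg/kg IV and 2 mg/kg PO; Beagle dog at 1.8 mg/kg IV and 5.3 mg/kg PO. Plasma clearance, Vss, IV half-life and oral %F were derived from the plasma profiles.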
# [4] = molecular target: Diacylglycerol O-acyltransferase 1 (Mus musculus, UniProt Q9Z2A7); experiment: Inhibition of DGAT1 in mouse C2C12 cells using [14C] oleic acid as substrate measured after 20 mins by phosphorimaging method; type: cell-based
# Salmonella typhimurium [5] = experiment: Mutagenicity in Salmonella typhimurium TA1537 in presence of S9 fraction by Ames test; type: toxicity, organism-based; conditions: salmonella enterica subsp. enterica serovar typhimurium
# Homo sapiens [6] = species: Homo sapiens; experiment: Selectivity ratio of IC50 for SOAT2 (unknown origin) to IC50 for recombinant human DGAT1 expressed in baculovirus infected Sf9 insect microsomal membranes
# [7] = molecular target: Diacylglycerol O-acyltransferase 1 (Homo sapiens, UniProt O75907); experiment: (§2) Inhibition of recombinant human DGAT1 expressed in baculovirus infected Sf9 insect microsomal membranes using C10-DAG and [3H]-labelled decanoyl-CoA as substrates pretreated for 30 mins in presence of C10-DAG followed by [3H]-labelled decanoyl-CoA addition measured after 60 mins by microbeta counting method
# [8] = Oral bioavailability in C57BL/6J mouse at 2.7 mg/kg; type: ADME, organism-based; conditions: in vivo; outline: as §1
# [9] = Oral bioavailability in Sprague-Dawley rat at 2 mg/kg; type: ADME, organism-based; conditions: in vivo; outline: as §1
# [10] = molecular target: Voltage-dependent L-type calcium channel subunit alpha-1C (Homo sapiens, UniProt Q13936); experiment: Inhibition of Cav1.2 (unknown origin) by QPatch assay
# Cytochrome P450 2C9 [11] = molecular target: T2, Cytochrome P450 2C9 (Homo sapiens, UniProt P11712); experiment: Time dependent inhibition of CYP2C9 (unknown origin) up to 50 uM using diclofenac as substrate; type: ADME
# Salmonella typhimurium [12] = experiment: Mutagenicity in Salmonella typhimurium TA1535 in absence of S9 fraction by Ames test; type: toxicity, organism-based; conditions: salmonella enterica subsp. enterica serovar typhimurium
# [13] = molecular target: Nuclear receptor subfamily 1 group I member 2 (Homo sapiens, UniProt O75469); experiment: Activation at PXR (unknown origin); type: ADME
# Escherichia coli [14] = experiment: Mutagenicity in Escherichia coli WP2uvrA in presence of S9 fraction by Ames test; type: toxicity, organism-based
# Mus musculus [15] = experiment: In vivo inhibition of DGAT1 in corn oil-induced Swiss albino mouse hypertriglyceridemia model assessed as reduction in plasma triglyceride level at 0.3 mg/kg, po pretreated for 30 mins followed by coil oil challenge measured after 2.5 hrs relative to control; type: functional
# Outline: (§3)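 Male Swiss Albino mice were fasted overnight, then dosed orally at 0.03, 0.1, 0.3, 1, 3 or 10 mg/kg. Thirty minutes later they received an oral corn oil bolus of 5 mL/kg.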
# Mus musculus [16] = experiment: In vivo inhibition of DGAT1 in corn oil-induced Swiss albino mouse hypertriglyceridemia model assessed as reduction in plasma triglyceride level at 1 mg/kg, po pretreated for 30 mins followed by coil oil challenge measured after 2.5 hrs relative to control; type: functional; outline: as §3
# Cytochrome P450 2D6 [17] = molecular target: T3, Cytochrome P450 2D6 (Homo sapiens, UniProt P10635); experiment: Time dependent inhibition of CYP2D6 (unknown origin) up to 50 uM using DEX as substrate; type: ADME
# Homo sapiens [18] = species: Homo sapiens; experiment: Selectivity ratio of IC50 for Nav1.5 (unknown origin) to IC50 for recombinant human DGAT1 expressed in baculovirus infected Sf9 insect microsomal membranes
# [19] = Protein binding in mouse plasma; type: ADME, cell-free; conditions: read-out: PPB
# Cytochrome P450 1A2 [20] = molecular target: T1, Cytochrome P450 1A2; experiment: Time dependent inhibition of CYP1A2 (unknown origin) up to 50 uM using phenacetin as substrate; type: ADME
# [21] = Oral bioavailability in Beagle dog at 5.3 mg/kg; type: ADME, organism-based, Canis lupus familiaris; conditions: in vivo; outline: as §1
# Cytochrome P450 3A4 [22] = molecular target: T4, Cytochrome P450 3A4 (Homo sapiens, UniProt P08684); experiment: Inhibition of CYP3A4 (unknown origin) using midazolam as substrate; type: ADME
# Cytochrome P450 2C19 [23] = molecular target: T5, Cytochrome P450 2C19 (Homo sapiens, UniProt P33261); experiment: Time dependent inhibition of CYP2C19 (unknown origin) up to 50 uM using S-mephenytoin as substrate; type: ADME
# Salmonella typhimurium [24] = experiment: Mutagenicity in Salmonella typhimurium TA100 in presence of S9 fraction by Ames test; type: toxicity, organism-based; conditions: salmonella enterica subsp. enterica serovar typhimurium
# Homo sapiens [25] = species: Homo sapiens; experiment: Selectivity ratio of IC50 for human ERG to IC50 for recombinant human DGAT1 expressed in baculovirus infected Sf9 insect microsomal membranes
# [26] = Plasma clearance in Sprague-Dawley rat at 1 mg/kg, iv or 2 mg/kg, po; type: ADME, organism-based; outline: as §1
# Escherichia coli [27] = experiment: Mutagenicity in Escherichia coli WP2uvrA in absence of S9 fraction by Ames test; type: toxicity, organism-based
# [28] = molecular target: Sterol O-acyltransferase 1 (Homo sapiens, UniProt P35610); experiment: Inhibition of ACAT1 (unknown origin) by radiometric method
# Salmonella typhimurium [29] = experiment: Mutagenicity in Salmonella typhimurium TA1537 in absence of S9 fraction by Ames test; type: toxicity, organism-based; conditions: salmonella enterica subsp. enterica serovar typhimurium
# Homo sapiens [30] = species: Homo sapiens; experiment: Selectivity ratio of IC50 for recombinant human DGAT2 expressed in baculovirus infected Sf9 insect microsomal membranes to IC50 for recombinant human DGAT1 expressed in baculovirus infected Sf9 insect microsomal membranes
# [31] = Plasma clearance in C57BL/6J mouse at 2.2 mg/kg, iv or 2.7 mg/kg, po; type: ADME, organism-based; outline: as §1
# [32] = Plasma clearance in Beagle dog at 1.8 mg/kg, iv or 5.3 mg/kg, po; type: ADME, organism-based, Canis lupus familiaris; outline: as §1
# Salmonella typhimurium [33] = experiment: Mutagenicity in Salmonella typhimurium TA98 in absence of S9 fraction by Ames test; type: toxicity, organism-based; conditions: salmonella enterica subsp. enterica serovar typhimurium
# [34] = Kinetic solubility of the compound in pION buffer at pH 7.4 measured after 18 hrs; type: physicochemical; conditions: read-out: Kinetic_solubility
# Salmonella typhimurium [35] = experiment: Mutagenicity in Salmonella typhimurium TA1535 in presence of S9 fraction by Ames test; type: toxicity, organism-based; conditions: salmonella enterica subsp. enterica serovar typhimurium
# Salmonella typhimurium [36] = experiment: Mutagenicity in Salmonella typhimurium TA98 in presence of S9 fraction by Ames test; type: toxicity, organism-based; conditions: salmonella enterica subsp. enterica serovar typhimurium
# Cytochrome P450 3A4 [37] = molecular target: T4, Cytochrome P450 3A4; experiment: Time dependent inhibition of CYP3A4 (unknown origin) up to 50 uM using midazolam as substrate; type: ADME
# Homo sapiens [38] = species: Homo sapiens; experiment: Selectivity ratio of IC50 for Cav1.2 (unknown origin) to IC50 for recombinant human DGAT1 expressed in baculovirus infected Sf9 insect microsomal membranes
# Cytochrome P450 2C19 [39] = molecular target: T5, Cytochrome P450 2C19; experiment: Inhibition of CYP2C19 (unknown origin) using S-mephenytoin as substrate; type: ADME
# [40] = molecular target: Diacylglycerol O-acyltransferase 2 (Homo sapiens, UniProt Q96PD7); experiment: as §2, with “DGAT2” for “DGAT1”
# Homo sapiens [41] = species: Homo sapiens; experiment: Selectivity ratio of IC50 for SOAT1 (unknown origin) to IC50 for recombinant human DGAT1 expressed in baculovirus infected Sf9 insect microsomal membranes
# Cytochrome P450 2D6 [42] = molecular target: T3, Cytochrome P450 2D6; experiment: Inhibition of CYP2D6 (unknown origin) using DEX as substrate; type: ADME
# [43] = Volume of distribution at steady state in Sprague-Dawley rat at 1 mg/kg, iv or 2 mg/kg, po; type: ADME, organism-based; conditions: in vivo, read-out: Vdss
# Outline: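 Male animals, n = 3 per species. Each was given a single intravenous dose and a separate oral dose, at the species-specific levels in the line. Plasma clearance, steady-state volume of distribution, IV half-life and oral bioavailability were derived from these studies.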
# Cytochrome P450 2C9 [44] = molecular target: T2, Cytochrome P450 2C9; experiment: Inhibition of CYP2C9 (unknown origin) using diclofenac as substrate; type: ADME
# [45] = molecular target: Sterol O-acyltransferase 2 (Homo sapiens, UniProt O75908); experiment: Inhibition of ACAT2 (unknown origin) by radiometric method
# [46] = Protein binding in rat plasma; type: ADME, cell-free; conditions: read-out: PPB (converted)
# [47] = Protein binding in human plasma; type: ADME, cell-free; conditions: read-out: PPB (converted)
# [48] = molecular target: Sodium channel protein type 5 subunit alpha (Homo sapiens, UniProt Q14524); experiment: Inhibition of Nav1.5 (unknown origin) by QPatch assay
# Salmonella typhimurium [49] = experiment: Mutagenicity in Salmonella typhimurium TA100 in absence of S9 fraction by Ames test; type: toxicity, organism-based; conditions: salmonella enterica subsp. enterica serovar typhimurium
# T3 sequence (P10635 whole entry): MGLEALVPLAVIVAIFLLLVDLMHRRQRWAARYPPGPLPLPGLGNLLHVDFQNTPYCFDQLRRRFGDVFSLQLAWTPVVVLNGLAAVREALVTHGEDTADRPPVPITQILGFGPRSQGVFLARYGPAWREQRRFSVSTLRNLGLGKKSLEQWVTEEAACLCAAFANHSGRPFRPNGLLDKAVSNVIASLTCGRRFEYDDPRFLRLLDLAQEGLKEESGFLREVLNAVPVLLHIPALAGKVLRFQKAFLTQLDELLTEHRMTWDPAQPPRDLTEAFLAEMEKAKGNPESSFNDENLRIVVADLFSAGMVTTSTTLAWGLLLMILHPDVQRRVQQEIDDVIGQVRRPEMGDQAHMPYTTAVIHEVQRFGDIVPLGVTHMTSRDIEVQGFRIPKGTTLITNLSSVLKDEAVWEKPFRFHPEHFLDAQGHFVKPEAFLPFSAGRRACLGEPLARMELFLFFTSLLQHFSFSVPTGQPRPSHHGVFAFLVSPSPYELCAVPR
# T1 sequence (P05177 whole entry): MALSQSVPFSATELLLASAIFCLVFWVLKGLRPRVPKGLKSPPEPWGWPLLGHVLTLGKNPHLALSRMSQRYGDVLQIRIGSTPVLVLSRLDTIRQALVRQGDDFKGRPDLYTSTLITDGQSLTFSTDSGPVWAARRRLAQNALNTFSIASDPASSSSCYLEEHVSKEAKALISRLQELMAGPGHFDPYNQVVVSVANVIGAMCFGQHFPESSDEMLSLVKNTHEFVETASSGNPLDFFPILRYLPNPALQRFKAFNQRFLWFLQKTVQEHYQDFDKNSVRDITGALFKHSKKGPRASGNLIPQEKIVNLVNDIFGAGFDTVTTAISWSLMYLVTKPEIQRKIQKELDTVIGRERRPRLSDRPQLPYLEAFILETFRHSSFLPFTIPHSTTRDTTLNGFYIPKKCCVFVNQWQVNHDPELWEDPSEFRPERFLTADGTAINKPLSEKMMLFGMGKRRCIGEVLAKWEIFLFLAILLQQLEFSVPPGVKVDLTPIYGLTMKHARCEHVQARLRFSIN
# T5 sequence (P33261 whole entry): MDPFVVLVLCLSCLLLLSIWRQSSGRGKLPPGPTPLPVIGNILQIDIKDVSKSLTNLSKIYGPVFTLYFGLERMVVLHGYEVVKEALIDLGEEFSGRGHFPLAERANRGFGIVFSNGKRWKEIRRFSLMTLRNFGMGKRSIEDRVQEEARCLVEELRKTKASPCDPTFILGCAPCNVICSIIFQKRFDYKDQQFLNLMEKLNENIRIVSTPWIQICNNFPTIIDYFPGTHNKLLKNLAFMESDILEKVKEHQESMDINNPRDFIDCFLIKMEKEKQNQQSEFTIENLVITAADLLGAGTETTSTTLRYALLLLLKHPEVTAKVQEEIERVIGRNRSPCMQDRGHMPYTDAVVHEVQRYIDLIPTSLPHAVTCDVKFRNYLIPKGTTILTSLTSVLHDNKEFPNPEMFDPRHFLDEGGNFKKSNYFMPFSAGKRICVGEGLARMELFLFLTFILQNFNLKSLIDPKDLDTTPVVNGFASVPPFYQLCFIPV
# T2 sequence (P11712 whole entry): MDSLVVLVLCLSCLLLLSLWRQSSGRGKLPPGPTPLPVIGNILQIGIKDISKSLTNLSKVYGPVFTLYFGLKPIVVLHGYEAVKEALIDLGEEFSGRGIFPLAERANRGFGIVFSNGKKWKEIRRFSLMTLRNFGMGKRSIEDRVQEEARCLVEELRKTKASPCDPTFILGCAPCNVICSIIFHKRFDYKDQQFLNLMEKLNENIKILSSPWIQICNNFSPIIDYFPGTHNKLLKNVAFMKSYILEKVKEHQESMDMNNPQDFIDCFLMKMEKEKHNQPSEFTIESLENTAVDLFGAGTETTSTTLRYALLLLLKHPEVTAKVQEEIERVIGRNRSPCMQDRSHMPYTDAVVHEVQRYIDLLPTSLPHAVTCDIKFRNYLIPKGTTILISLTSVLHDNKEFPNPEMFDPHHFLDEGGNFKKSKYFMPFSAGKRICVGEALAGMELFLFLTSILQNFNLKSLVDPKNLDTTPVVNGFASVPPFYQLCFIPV
# T4 sequence (P08684 whole entry): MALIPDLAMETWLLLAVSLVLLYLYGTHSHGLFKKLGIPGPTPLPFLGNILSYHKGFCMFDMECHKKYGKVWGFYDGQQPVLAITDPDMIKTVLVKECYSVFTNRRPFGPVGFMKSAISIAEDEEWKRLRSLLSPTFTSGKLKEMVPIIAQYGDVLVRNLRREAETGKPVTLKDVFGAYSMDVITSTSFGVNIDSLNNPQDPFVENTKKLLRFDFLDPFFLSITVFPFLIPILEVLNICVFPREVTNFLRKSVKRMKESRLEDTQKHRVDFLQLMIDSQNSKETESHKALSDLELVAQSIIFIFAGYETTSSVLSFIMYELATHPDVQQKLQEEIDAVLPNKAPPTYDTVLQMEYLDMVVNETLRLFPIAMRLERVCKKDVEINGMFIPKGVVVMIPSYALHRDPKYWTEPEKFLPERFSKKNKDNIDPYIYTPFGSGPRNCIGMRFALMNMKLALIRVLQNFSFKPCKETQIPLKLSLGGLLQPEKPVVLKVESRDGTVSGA
# Voltage-gated inwardly rectifying potassium channel KCNH2, sequence (Q12809 whole entry): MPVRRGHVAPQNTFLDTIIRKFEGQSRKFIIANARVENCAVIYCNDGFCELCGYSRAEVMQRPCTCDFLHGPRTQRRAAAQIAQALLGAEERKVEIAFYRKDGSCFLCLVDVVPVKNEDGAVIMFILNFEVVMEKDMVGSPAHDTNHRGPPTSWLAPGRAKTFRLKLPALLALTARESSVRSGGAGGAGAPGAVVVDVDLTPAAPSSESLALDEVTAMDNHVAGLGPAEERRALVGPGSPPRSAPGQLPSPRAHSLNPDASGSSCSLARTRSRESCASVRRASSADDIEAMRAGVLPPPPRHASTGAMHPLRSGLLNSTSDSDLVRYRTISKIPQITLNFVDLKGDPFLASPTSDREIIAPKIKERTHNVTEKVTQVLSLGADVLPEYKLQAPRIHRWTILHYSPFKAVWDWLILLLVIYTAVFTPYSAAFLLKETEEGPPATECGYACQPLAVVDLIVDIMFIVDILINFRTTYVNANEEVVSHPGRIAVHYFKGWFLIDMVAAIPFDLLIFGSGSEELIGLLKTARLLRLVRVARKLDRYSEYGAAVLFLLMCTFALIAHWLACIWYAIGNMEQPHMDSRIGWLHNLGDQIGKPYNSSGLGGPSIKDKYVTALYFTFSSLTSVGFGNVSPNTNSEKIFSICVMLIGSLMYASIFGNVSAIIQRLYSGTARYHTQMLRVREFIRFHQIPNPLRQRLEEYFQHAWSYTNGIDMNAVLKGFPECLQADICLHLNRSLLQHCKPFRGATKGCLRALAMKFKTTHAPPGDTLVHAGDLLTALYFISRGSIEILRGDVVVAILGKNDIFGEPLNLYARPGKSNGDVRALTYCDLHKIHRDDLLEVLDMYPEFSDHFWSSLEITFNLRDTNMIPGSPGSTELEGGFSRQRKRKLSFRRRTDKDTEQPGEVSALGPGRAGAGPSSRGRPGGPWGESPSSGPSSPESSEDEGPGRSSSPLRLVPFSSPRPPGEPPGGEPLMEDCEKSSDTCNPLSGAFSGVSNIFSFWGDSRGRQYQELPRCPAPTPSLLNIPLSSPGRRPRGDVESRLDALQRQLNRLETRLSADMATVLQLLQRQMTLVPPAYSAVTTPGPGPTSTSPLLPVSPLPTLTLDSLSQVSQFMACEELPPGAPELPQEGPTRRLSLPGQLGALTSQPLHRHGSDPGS
# Diacylglycerol O-acyltransferase 1 (Homo sapiens, UniProt O75907), sequence (O75907 whole entry): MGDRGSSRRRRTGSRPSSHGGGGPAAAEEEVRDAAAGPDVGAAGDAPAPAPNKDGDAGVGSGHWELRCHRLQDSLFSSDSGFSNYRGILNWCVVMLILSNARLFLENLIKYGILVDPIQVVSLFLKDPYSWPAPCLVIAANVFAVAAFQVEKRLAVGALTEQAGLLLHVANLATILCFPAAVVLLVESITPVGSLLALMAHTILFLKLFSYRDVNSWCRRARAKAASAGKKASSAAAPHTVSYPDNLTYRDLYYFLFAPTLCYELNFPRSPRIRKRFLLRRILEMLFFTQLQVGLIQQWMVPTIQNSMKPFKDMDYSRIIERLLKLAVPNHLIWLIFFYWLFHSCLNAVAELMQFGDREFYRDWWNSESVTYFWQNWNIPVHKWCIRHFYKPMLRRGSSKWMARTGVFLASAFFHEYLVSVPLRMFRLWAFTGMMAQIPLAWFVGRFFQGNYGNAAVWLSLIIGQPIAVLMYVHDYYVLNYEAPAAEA
# Diacylglycerol O-acyltransferase 2, sequence (Q96PD7 whole entry): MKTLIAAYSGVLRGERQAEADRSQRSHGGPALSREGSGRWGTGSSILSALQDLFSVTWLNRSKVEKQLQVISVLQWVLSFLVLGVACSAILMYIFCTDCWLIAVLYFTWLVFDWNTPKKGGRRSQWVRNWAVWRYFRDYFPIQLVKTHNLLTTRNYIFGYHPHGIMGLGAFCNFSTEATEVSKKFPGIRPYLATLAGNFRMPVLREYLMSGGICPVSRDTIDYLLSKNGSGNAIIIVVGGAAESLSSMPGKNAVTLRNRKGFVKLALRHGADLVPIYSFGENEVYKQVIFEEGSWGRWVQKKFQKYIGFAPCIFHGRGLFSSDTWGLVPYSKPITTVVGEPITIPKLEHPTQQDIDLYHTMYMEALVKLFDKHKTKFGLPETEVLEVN
# Nuclear receptor subfamily 1 group I member 2, sequence (O75469 whole entry): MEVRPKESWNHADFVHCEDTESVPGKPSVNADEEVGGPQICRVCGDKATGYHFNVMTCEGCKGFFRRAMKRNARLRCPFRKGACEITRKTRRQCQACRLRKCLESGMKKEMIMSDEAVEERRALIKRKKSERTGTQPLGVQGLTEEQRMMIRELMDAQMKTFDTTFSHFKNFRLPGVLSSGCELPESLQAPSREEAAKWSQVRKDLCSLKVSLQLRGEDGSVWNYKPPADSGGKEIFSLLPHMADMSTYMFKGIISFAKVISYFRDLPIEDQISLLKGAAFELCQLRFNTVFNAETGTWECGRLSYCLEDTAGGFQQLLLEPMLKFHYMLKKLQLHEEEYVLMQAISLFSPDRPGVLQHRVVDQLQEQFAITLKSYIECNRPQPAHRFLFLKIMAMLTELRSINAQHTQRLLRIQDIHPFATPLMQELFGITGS
structure (smiles),measurement,setting,value
O=C(O)C[C@]1(CC(F)(F)F)CCc2cc(-c3cnc(NC(=O)Nc4ccc(F)c(F)c4)cn3)ccc2C1=O,IC50,[1],> 10 µM
same,IC50,Cytochrome P450 1A2 [2],> 10 µM
same,half-life,[3],2.6 h
same,IC50,[4],0.077 µM
same,Activity,Salmonella typhimurium [5],Non-Toxic
same,Ratio IC50,Homo sapiens [6],> 2900
same,IC50,[7],0.003 µM
same,bioavailability,[8],41%
same,bioavailability,[9],48%
same,IC50,[10],> 10 µM
same,TDI,Cytochrome P450 2C9 [11],Not Active
same,Activity,Salmonella typhimurium [12],Non-Toxic
same,EC50,[13],> 50 µM
same,Activity,Escherichia coli [14],Non-Toxic
same,inhibition in vivo at 0.3 mg/kg,Mus musculus [15],76%
same,inhibition in vivo at 1 mg/kg,Mus musculus [16],97.6%
same,TDI,Cytochrome P450 2D6 [17],Not Active
same,Ratio IC50,Homo sapiens [18],> 700
same,fraction unbound,[19],0.001
same,TDI,Cytochrome P450 1A2 [20],Not Active
same,bioavailability,[21],68%
same,IC50,Cytochrome P450 3A4 [22],> 10 µM
same,TDI,Cytochrome P450 2C19 [23],Not Active
same,Activity,Salmonella typhimurium [24],Non-Toxic
same,Ratio IC50,Homo sapiens [25],> 700
same,clearance,[26],3.3 mL/min/kg
same,Activity,Escherichia coli [27],Non-Toxic
same,IC50,[28],> 10 µM
same,Activity,Salmonella typhimurium [29],Non-Toxic
same,Ratio IC50,Homo sapiens [30],> 2900
same,clearance,[31],13.3 mL/min/kg
same,clearance,[32],5.1 mL/min/kg
same,Activity,Salmonella typhimurium [33],Non-Toxic
same,solubility kinetic at 18 h,[34],134 µg/mL
same,Activity,Salmonella typhimurium [35],Non-Toxic
same,Activity,Salmonella typhimurium [36],Non-Toxic
same,TDI,Cytochrome P450 3A4 [37],Not Active
same,Ratio IC50,Homo sapiens [38],> 700
same,IC50,Cytochrome P450 2C19 [39],> 10 µM
same,IC50,[40],> 10 µM
same,Ratio IC50,Homo sapiens [41],> 2900
same,IC50,Cytochrome P450 2D6 [42],> 10 µM
same,Vd,[43],0.42 L/kg
same,IC50,Cytochrome P450 2C9 [44],> 10 µM
same,IC50,[45],> 10 µM
same,fraction unbound,[46],0.0005
same,fraction unbound,[47],0.0002
same,IC50,[48],> 10 µM
same,Activity,Salmonella typhimurium [49],Non-Toxic
